Laboratory results as given in ChEMBL document CHEMBL1159330, “New diarylheptanoids and diarylheptanoid glucosides from the rhizomes of Tacca chantrieri and their cytotoxic activity” (J Nat Prod, 2002).
In brackets after ≈: the same amount, converted by molar mass.

Legend:
HL-60 = assay: Cytotoxicity against human HL60 cells after 72 hrs by MTT assay; type: functional, cell-based; conditions: HL-60, 72 h
Procedure, shortened: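 HL-60 cells kept in RPMI 1640 with 10% heat-inactivated FBS, penicillin and streptomycin, 5% CO₂, 37 °C. Seeded at 4 × 10⁴ cells/mL, 196 µL per well, pre-incubated 24 h. Sample added in EtOH-H₂O (1:1) to final 0.1-10 µg/mL, solvent-only controls. Exposure 72 h. Triplicate. IC₅₀ = 50% drop in viable cells.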

[1] = Cytotoxicity against HGF by MTT assay; type: cell-based; conditions: Homo sapiens
Procedure, shortened: (§1)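 HSC-2 grown in DMEM with 10% heat-inactivated FBS. HGF taken from a healthy person's gingival biopsy, explant-cultured, used at passages 5-7. Cells trypsinized, seeded at 6 × 10³ per well, grown 24 h. Washed with PBS, then compound for 24 h. Washed, 0.2 mg/mL MTT in DMEM/10% FBS for 4 h. Lysed in DMSO, A540 measured.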

HSC-2 = assay: Cytotoxicity against human HSC2 cells by MTT assay; type: functional, cell-based; procedure, shortened: as §1

In the case of `COc1cc(CC[C@H](C[C@H](O)CCc2ccc(O)cc2)O[C@@H]2O[C@H](CO)[C@@H](O)[C@H](O)[C@H]2O)ccc1O`, the IC50 (HL-60) is reported as > 10 µg/mL, the IC50 [1] is reported as > 250 µg/mL and the IC50 (HSC-2) is reported as 160 µg/mL (≈ 315 µM).

Compound `COc1ccc(CC[C@@H](O)C[C@H](O)CCc2ccc(OC)cc2)cc1` has an IC50 (HL-60) of 6.4 µg/mL (≈ 18.6 µM), an IC50 [1] of 173 µg/mL (≈ 502 µM) and an IC50 (HSC-2) of 23 µg/mL (≈ 66.8 µM).

For `Oc1ccc(CC[C@@H](O)C[C@H](O)CCc2ccc(O)c(O)c2)cc1`, the IC50 (HL-60) was 2.1 µg/mL (≈ 6.32 µM), the IC50 [1] was 162 µg/mL (≈ 487 µM) and the IC50 (HSC-2) was 54 µg/mL (≈ 162 µM).

`OC[C@H]1O[C@@H](O[C@H](CCc2ccc(O)c(O)c2)C[C@H](O)CCc2ccc(O)cc2)[C@H](O)[C@@H](O)[C@@H]1O` gave an IC50 (HL-60) of 6.2 µg/mL (≈ 12.5 µM), an IC50 [1] of 220 µg/mL (≈ 445 µM) and an IC50 (HSC-2) of 158 µg/mL (≈ 319 µM).

For `COc1cc(CC[C@@H](O)C[C@@H](CCc2ccc(O)c(OC)c2)O[C@@H]2O[C@H](CO)[C@@H](O)[C@H](O)[C@H]2O)ccc1O`, the IC50 (HL-60) was > 10 µg/mL, the IC50 [1] was > 250 µg/mL and the IC50 (HSC-2) was 198 µg/mL (≈ 368 µM).

For `COc1cc(CC[C@H](C[C@H](O)CCc2ccc(O)c(O)c2)O[C@@H]2O[C@H](CO)[C@@H](O)[C@H](O)[C@H]2O)ccc1O`, the IC50 (HL-60) was 4.5 µg/mL (≈ 8.58 µM), the IC50 [1] was > 250 µg/mL and the IC50 (HSC-2) was 209 µg/mL (≈ 398 µM).

In the case of `OC[C@H]1O[C@@H](O[C@H](CCc2ccc(O)cc2)C[C@H](O)CCc2ccc(O)c(O)c2)[C@H](O)[C@@H](O)[C@@H]1O`, the IC50 (HL-60) is reported as 5.5 µg/mL (≈ 11.1 µM), the IC50 [1] is reported as > 250 µg/mL and the IC50 (HSC-2) is reported as 155 µg/mL (≈ 313 µM).

With `Oc1ccc(CC[C@@H](O)C[C@H](O)CCc2ccc(O)c(O)c2)cc1O` the IC50 (HL-60) was 1.8 µg/mL (≈ 5.17 µM), the IC50 [1] was > 250 µg/mL and the IC50 (HSC-2) was 54 µg/mL (≈ 155 µM).

Work on `COc1ccc(CC[C@@H](O)C[C@H](O)CCc2ccc(OC)c(OC)c2)cc1OC` yielded an IC50 (HL-60) of 4.9 µg/mL (≈ 12.1 µM), an IC50 [1] of 174 µg/mL (≈ 430 µM) and an IC50 (HSC-2) of 6.6 µg/mL (≈ 16.3 µM).

In the case of `COc1cc([C@@H]2c3cc4c(cc3[C@@H](O[C@@H]3O[C@@H]5CO[C@@H](C)O[C@H]5[C@H](O)[C@H]3O)[C@H]3COC(=O)[C@H]23)OCO4)cc(OC)c1O` [ETOPOSIDE], the IC50 (HL-60) is reported as 0.2 µg/mL (≈ 0.34 µM) and the IC50 [1] is reported as > 200 µg/mL.

Compound `COc1cc(CC[C@@H](O)C[C@H](O)CCc2ccc(O)c(O)c2)ccc1O` has an IC50 (HL-60) of 4.1 µg/mL (≈ 11.3 µM).

In the case of `COc1ccc(CC[C@@H](O)C[C@H](O)CCc2ccc(OC)c(OC)c2)cc1`, the IC50 (HL-60) is reported as 5.5 µg/mL (≈ 14.7 µM), the IC50 [1] is reported as 176 µg/mL (≈ 470 µM) and the IC50 (HSC-2) is reported as 3.9 µg/mL (≈ 10.4 µM).

In the case of `OC[C@H]1O[C@@H](O[C@H](CCc2ccc(O)cc2)C[C@H](O)CCc2ccc(O)cc2)[C@H](O)[C@@H](O)[C@@H]1O`, the IC50 (HL-60) is reported as > 10 µg/mL, the IC50 [1] is reported as 213 µg/mL (≈ 445 µM) and the IC50 (HSC-2) is reported as 157 µg/mL (≈ 328 µM).

`OC[C@H]1O[C@@H](O[C@H](CCc2ccc(O)c(O)c2)C[C@H](O)CCc2ccc(O)c(O)c2)[C@H](O)[C@@H](O)[C@@H]1O` showed an IC50 (HL-60) of 3 µg/mL (≈ 5.88 µM), an IC50 [1] of 189 µg/mL (≈ 370 µM) and an IC50 (HSC-2) of 92 µg/mL (≈ 180 µM).

With `COc1cc(CC[C@@H](O)C[C@H](O)CCc2ccc(O)c(OC)c2)ccc1O` the IC50 (HL-60) was > 10 µg/mL.

In the case of `COc1cc(CC[C@@H](O)C[C@H](O)CCc2ccc(O)cc2)ccc1O`, the IC50 (HL-60) is reported as > 10 µg/mL.

For `Oc1ccc(CC[C@@H](O)C[C@H](O)CCc2ccc(O)cc2)cc1` [(+)-HANNOKINOL], the IC50 (HL-60) was > 10 µg/mL, the IC50 [1] was 177 µg/mL (≈ 559 µM) and the IC50 (HSC-2) was 231 µg/mL (≈ 730 µM).
